In the library only some 1.8% were active in any assay of this set; here they are far more common.
DNMT1 block = human DNMT1 methyltransferase inhibitors, primary screen, biochemical, molecular beacon, fluorescence, HinP1I cleavage, uHTS; DNA (cytosine-5)-methyltransferase 1 (Homo sapiens), P26358; inhibition (reported as % activation of signal), % at 10 µM; hit rate 0.83% among 360,000; in the data active = inhibition above about 50%
SUMO1 PPI mod = modulators of SUMO1 protein-protein interactions, primary screen, biochemical, uHTS. Small ubiquitin-related modifier 1 (Homo sapiens), P63165. SUMO1 binding to a labelled peptide, TR-FRET, 1 h. inhibition, % at 20 µM. hit rate 0.33% among 360,000. AID 602429, 2012; in the data active = inhibition above about 37%
STEP block = STEP phosphatase inhibitors, primary screen, biochemical, fluorescence intensity, uHTS; recombinant STEP, OMFP fluorogenic substrate; hit rate 0.25% among 360,000; Tyrosine-protein phosphatase non-receptor type 5 (Homo sapiens), P54829; inhibition, % at 20 µM;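 active = inhibition at 20 µM, scaled per plate between control wells, above about 37%, limit read from the data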;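 note: 0% = DMSO with enzyme and substrate and 100% = substrate only without enzyme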
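Assay system: isolated STEP enzyme / Timing: 20 min at room temperature, dark / Doses: 20 µM, 1% DMSO / Technique: fluorescence intensity, excitation 480 nm, emission 540 nm / Reagent: fluorogenic phosphatase substrate OMFP at 25 µM final / Measure: percent inhibition scaled to no-enzyme and uninhibited-enzyme controls, plate-pattern corrected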
Scp-1 inhibitor = Scp-1 phosphatase inhibitors, primary screen, biochemical, colorimetric, uHTS. Recombinant Scp1, phosphopeptide, malachite green phosphate absorbance. inhibition, % at 20 µM. hit rate 0.88% among 340,000. AID 493091, 2011;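 active = inhibition above about 50% at 20 µM, limit read from the data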;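 note: plate controls were DMSO wells with enzyme for no effect and wells lacking enzyme for full effect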
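Test system: SCP-1 phosphatase catalytic domain, residues 76-261 | Compound dosing: One concentration, 20 µM, with 1.0% DMSO | Schedule: 45 min room-temperature reaction, 5 min colour, 30 min stabiliser | Detection: Absorbance at 630 nm | Read-out basis: % inhibition of SCP-1 phosphate liberation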
HKDC1 inh = HKDC1 hexokinase inhibitors, primary screen, biochemical, fluorescence, uHTS; Q2TB90; recombinant HKDC1, G6PDH/diaphorase resazurin coupled fluorescence; inhibition, % at 20 µM; hit rate 0.16% among 340,000; AID 493160, 2011;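 active = inhibition above about 35% when tested at 20 µM, limit read from the data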;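 note: plate controls were DMSO wells with enzyme for no effect and DMSO wells lacking enzyme for full effect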
Target sequence (Q2TB90 whole entry, looked up): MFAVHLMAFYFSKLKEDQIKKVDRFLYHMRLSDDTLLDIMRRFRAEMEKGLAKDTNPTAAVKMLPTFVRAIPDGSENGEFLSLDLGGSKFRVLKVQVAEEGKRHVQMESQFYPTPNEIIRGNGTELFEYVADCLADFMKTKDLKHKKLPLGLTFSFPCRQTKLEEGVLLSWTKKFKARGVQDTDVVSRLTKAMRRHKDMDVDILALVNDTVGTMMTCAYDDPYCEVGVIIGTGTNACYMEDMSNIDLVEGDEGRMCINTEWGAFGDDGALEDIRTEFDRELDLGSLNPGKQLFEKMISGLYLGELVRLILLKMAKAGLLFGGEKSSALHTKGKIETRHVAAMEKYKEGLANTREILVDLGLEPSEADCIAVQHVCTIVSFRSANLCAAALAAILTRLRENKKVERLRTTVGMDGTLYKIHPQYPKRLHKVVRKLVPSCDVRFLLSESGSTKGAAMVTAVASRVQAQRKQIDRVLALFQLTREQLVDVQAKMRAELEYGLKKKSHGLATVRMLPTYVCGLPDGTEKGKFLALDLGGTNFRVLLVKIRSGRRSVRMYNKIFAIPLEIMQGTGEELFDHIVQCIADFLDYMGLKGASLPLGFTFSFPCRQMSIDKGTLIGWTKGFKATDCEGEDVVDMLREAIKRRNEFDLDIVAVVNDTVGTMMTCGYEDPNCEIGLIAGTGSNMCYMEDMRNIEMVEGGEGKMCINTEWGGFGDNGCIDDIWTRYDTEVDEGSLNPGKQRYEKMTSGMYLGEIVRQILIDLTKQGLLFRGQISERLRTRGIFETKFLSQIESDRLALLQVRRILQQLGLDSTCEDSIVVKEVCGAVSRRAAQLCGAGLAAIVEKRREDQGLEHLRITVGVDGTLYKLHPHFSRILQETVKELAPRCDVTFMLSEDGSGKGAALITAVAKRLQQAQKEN
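Test system: recombinant HKDC1 (HK5) hexokinase enzyme, produced in-house; Amount: enzyme 5 µg/mL final; Buffer or medium: Tris pH 8.0 buffer with MgCl2, Tween-20, BSA, BME; Reagent: glucose and ATP substrates; Doses: 20 µM test compound, 1% DMSO; Incubation: 90 min reaction incubation at room temperature, dark; Detection: resorufin fluorescence at 613 nm.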
LMPTP inh = LMPTP phosphatase inhibitors, primary screen, biochemical, fluorescence intensity, uHTS; AID 651560, 2012; hit rate 0.22% among 360,000; Low molecular weight phosphotyrosine protein phosphatase (Homo sapiens), P24666; inhibition, % at 20 µM; recombinant LMPTP-A, OMFP fluorogenic substrate;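 active = compounds that cut the enzyme signal by at least half of the control window in the single-dose screen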;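 note: plate controls were DMSO wells with enzyme plus substrate for no effect and substrate without enzyme for full effect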
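material = LMPTP-A | quantity = 0.625 nM enzyme | reagent = OMFP substrate, 400 µM final | buffer or medium = Bis-Tris pH 6.0, DTT, detergent | detection = endpoint fluorescence intensity from OMFP dephosphorylation | dosing = single 20 µM dose | read-out basis = % inhibition relative to no-enzyme and uninhibited control wells | control set = no-enzyme and uninhibited controls | timing = 50 min at room temperature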
Numbers without * were called inactive; . = no result given.

SMILES	DNMT1 block	SUMO1 PPI mod	STEP block	Scp-1 inhibitor	HKDC1 inh	LMPTP inh
O=C(COC(=O)c1ccc(Br)o1)Nc1nc2c(F)c(F)c(F)cc2s1	10	4	14	35	-2	60*
COc1cccc(CNc2nc3cc(-c4cccc(C(F)(F)F)c4)sc3c(=O)n2C)c1	-2	-7	0	.	.	3
CSc1nc(NCCN(C)C)c2sc3nc(-c4ccco4)c4c(c3c2n1)CCC4	-12	9	1	-4	0	-7
C[C@H](NS(=O)(=O)c1ccccc1F)C(=O)OCC(=O)N1CCc2ccccc21	-1	-1	4	-3	1	0
O=C(c1ccco1)N(CCC(c1ccccc1)c1ccco1)Cc1ccco1 (stereo not drawn)	100*	14	9	74*	12	3
CC(=O)Oc1cc2cccc(OC(C)=O)c(=O)c2c(OC(C)=O)c1OC(C)=O	59*	-6	4	58*	2	30
COC1=C(C)C(=O)C2=C(C1=O)C1C3CC4=C(C(=O)C(OC)=C(C)C4=O)C(CNC(=O)C(C)=O)N3C(C#N)C(C2)N1C (stereo not drawn)	-13	-18	2	10	60*	1
O=c1oc2ccccc2n1CCn1c2ccccc2c2nc3ccccc3nc21	62*	1	3	-8	8	73*
C[C@@H](NC(=O)C1(c2ccccc2)CCN(C(=O)OC(C)(C)C)CC1)C(=O)N[C@@H](C(=O)O)c1ccccc1	1	6	-2	7	1	-2
O=C1c2ccccc2CCC12OC2c1ccncc1 (stereo not drawn)	0	-5	1	.	.	0
COc1cc(OC)cc(C(=O)OC(C)C(=O)NC2CCCc3ccccc32)c1 (stereo not drawn)	6	2	-3	-9	-6	1
Cc1nn(-c2ccccc2)c(C)c1/C=N/NC(=O)c1cc(-c2ccc(Cl)s2)[nH]n1	-8	3	-2	-2	-2	3
C#CCOCCOCCOCCNc1nc(N2CCN(C(=O)CCCCCCCCCCNC(=O)[C@H](CCCCN)n3cc(C[C@@H](C)CC)nn3)CC2)nc(N2CCN(C(=O)CCCCCCCCCCNC(=O)[C@@H]([C@H](C)O)n3cc(C)nn3)CC2)n1	-148	70*	8	38	-13	7
CCc1cc(=O)oc2cc(C)c(CN3CCCC(C)C3)c(O)c12 (stereo not drawn)	4	27	0	-13	10	2
O=C(NN1C(=O)c2cc(Br)ccc2NC1c1cc(Br)cc(Br)c1O)c1ccncc1 (stereo not drawn)	-7	32	-3	-10	-1	1
CCC(C)Nc1nc(-c2ccc3c(c2)NC(=O)CO3)cs1 (stereo not drawn)	-6	0	-2	7	-8	48*
CCc1ccc(N=C2NC(=O)/C(=C/c3cc(Br)c(OCC(=O)O)c(OC)c3)S2)cc1	37	18	97*	28	29	59*
N#CC1(NC(=O)COC(=O)c2cc(O)c3ccccc3c2O)CCCCC1	-20	-9	0	85*	50*	2
COc1ccc(-c2csc(/C=C/c3ccc4c(c3)OCO4)n2)cc1OC	-9	0	2	-4	-4	-1
CN(CC(=O)Nc1cccc(F)c1)CC(=O)Nc1cccc(S(=O)(=O)N(C)c2ccccc2)c1	-11	-1	0	-5	4	3
CC(=O)Nc1cccc(-c2cccc3nccn23)c1	-2	-2	1	.	.	8
CC(NC(=O)c1ccccc1F)c1nnc(SCC(=O)NC2CCCC2)n1C (stereo not drawn)	4	6	-8	-4	-3	-1
Cc1[nH]n(-c2ccccc2)c(=O)c1C=Nc1ccc(S(=O)(=O)N=C(N)N)cc1	-3	-4	-4	-2	10	-1
COc1ccc(C2NC(=O)NC3=C2CCc2ccccc23)cc1 (stereo not drawn)	79*	11	8	-4	25	17
Cc1cc2nc3n(c2cc1C)CC1CC(C(=O)NCc2cccc(C(F)(F)F)c2)N(C)C31 (stereo not drawn)	0	-1	2	-10	-2	0
SMILES	DNMT1 block	SUMO1 PPI mod	STEP block	Scp-1 inhibitor	HKDC1 inh	LMPTP inh
CCCCN(C(=O)c1cc(-c2ccco2)nc2ccccc12)c1c(N)n(CCC)c(=O)[nH]c1=O	53*	3	6	61*	9	9
CC(C)CNC(=O)C1Nc2ccccc2C2C=CCC12 (stereo not drawn)	-18	-2	-1	0	3	0
C#CCOc1ccc(/C=C2/C(=O)N(c3cccc(C(=O)O)c3)N=C2C)cc1OC	43	35	7	58*	8	2
C[C@@H]1CN([C@H](C)CO)C(=O)CCCn2cc(nn2)CO[C@H]1CN(C)C(=O)Nc1ccnc(N2CCOCC2)c1	2	108*	3	.	.	14
O=S1(=O)CCOCCCN1Cc1cccc(C(F)(F)F)c1	-1	-7	1	-10	-6	1
O=C(O)CC(NCc1ccco1)C(=O)OCCc1ccccc1 (stereo not drawn)	2	0	-2	7	-7	-3
O=C(NC(=S)Nc1cc([N+](=O)[O-])ccc1O)c1ccc2c(c1)OCO2	0	-6	14	-5	7	58*
COc1cc2c3c(cccc3c1)C(=O)N(CCN1CCCC1)C2=O	73*	-30	-2	.	.	21
O=C(N/N=C/c1ccc(OC(=O)c2cccc(Br)c2)cc1)c1cccnc1	41	9	6	7	-4	8
O=c1c2c3nc4ccccc4nc3n(Cc3ccccc3)c2ncn1Cc1ccco1	39	-2	2	6	12	62*
COc1cccc(C(=O)Nc2cccc(NC(=O)c3ccccc3Cl)c2)c1	-1	0	0	-6	-3	0
O=C(Nc1ccn(Cc2ccc(Cl)cc2)n1)c1ccc2c(c1)OCO2	-8	40*	-1	-5	-8	-1
O=C(O)C1Nc2c(Cl)cc(Cl)cc2C2C=CCC12 (stereo not drawn)	88*	103*	41*	72*	31	87*

Bioassay records as filed in PubChem BioAssay.
